The test system of the assay is P. carinii. Put plainly: ATP bioassay, anti-Pneumocystis activity. It is filed as cell-based, Pneumocystis carinii. The settings on record: for IC50: Pneumocystis carinii. An outline of the steps: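 Rat-lung P. carinii (male CD rats, methylprednisolone-immunosuppressed), cryopreserved, thawed, held at 5 × 10^7 nuclei/ml in RPMI-1640 + 20% calf serum, 37 °C, 5% CO2. Screen at 100 µg/ml; titrated if ATP fell ≥50%. Luciferin-luciferase ATP at 6, 24, 48, 72 h. Triplicate wells, 3 assays, 2 batches. Ampicillin 10 µg/ml and pentamidine 1 µg/ml controls. IC50: linear regression, % ATP decrease vs log concentration.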

Where [1] appears, read: 72 h, read-out: IC50 (µg/ml) ± SD for P. carinii.

Each structure is given as a SMILES string. Like-named read-outs stand apart in the source and are kept apart here.

In the case of `Cl.Cl.N=C(N)c1ccc(NCCOCCNc2ccc(C(=N)N)cc2)cc1` [compound 5], the IC50 was 0.47 ± 0.09 µg/mL under setting [1] and 0.1 to 0.99 µg/mL (read-out: Activity ranking).

As for `CN(CCOc1ccc(C(=N)N)cc1)CCOc1ccc(C(=N)N)cc1.Cl.Cl` [compound 1, 1,5-Bis(4-amidinophenoxy)-N-methyl-3-azapentane trihydrochloride], the IC50 by setting is: under setting [1], 0.82 ± 0.44 µg/mL; (read-out: Activity ranking) 0.1 to 0.99 µg/mL.

For the molecule `N=C(N)c1ccc(OCCCCCOc2ccc(C(=N)N)cc2)cc1` [pentamidine, reference compound], the IC50 by setting is: (72 h) 0.5 µM; under setting [1], 0.3 µg/mL.

On to `COc1cc(C(=N)N)cc(OC)c1OCCCCCOc1c(OC)cc(C(=N)N)cc1OC.Cl.Cl` [compound 9, 1,5-Bis(4-amidino-2,6-dimethoxyphenoxy)pentane dihydrochloride], for which the IC50 was 1.68 ± 0.37 µg/mL under setting [1] and 1 to 9.99 µg/mL (read-out: Activity ranking).

With `CN(CCCCCN(C)c1ccc(C(=N)N)cc1)c1ccc(C(=N)N)cc1.Cl.Cl` [compound 4], the IC50 under setting [1] was 1.02 ± 0.51 µg/mL and the IC50 (read-out: Activity ranking) was in the range of 1 to 9.99 µg/mL.

On to `COc1cc(C(=N)N)ccc1OCCN(C)CCOc1ccc(C(=N)N)cc1OC.Cl.Cl` [compound 2, 1,5-Bis(4-amidino-2-methoxyphenoxy)-N-methyl-3-azapentane], for which the IC50 under setting [1] was 2.1 ± 1.24 µg/mL and the IC50 (read-out: Activity ranking) is 1 to 9.99 µg/mL.

Consider `Cl.Cl.N=C(N)c1ccc(C(=O)NCCCCNC(=O)c2ccc(C(=N)N)cc2)cc1` [compound 18, N,N’-Butane-1,4-diylbis(4-amidinobenzamide) dihydrochloride], for which the IC50 is, setting by setting: under setting [1], 1.85 ± 0.01 µg/mL; (read-out: Activity ranking) 1 to 9.99 µg/mL.

On to `COc1cc(C(=N)N)cc(OC)c1OCCN(C)CCOc1c(OC)cc(C(=N)N)cc1OC.Cl.Cl` [compound 3, 1,5-Bis(4-amidino-2,6-dimethoxyphenoxy)-N-methyl-3-azapentane trihydrochloride], for which the IC50 by setting is: under setting [1], 45.2 ± 16.9 µg/mL; (read-out: Activity ranking) 10 to 49.9 µg/mL.

`Cl.Cl.N=C(N)c1ccc(C(=O)NCCCCCCNC(=O)c2ccc(C(=N)N)cc2)cc1` [compound 20, N,N’-Hexane-1,6-diylbis(4-amidinobenzamide) dihydrochloride]: the IC50 reads like this: under setting [1], 4.9 ± 1.2 µg/mL; (read-out: Activity ranking) 1 to 9.99 µg/mL.

`COc1cc(C(=N)N)ccc1OCCOCCOc1ccc(C(=N)N)cc1OC.Cl.Cl` [compound 7, 1,5-Bis(4-amidino-2-methoxyphenoxy)-3-oxapentane dihydrochloride]: the IC50 under setting [1] stood at 2 ± 1.65 µg/mL and the IC50 (read-out: Activity ranking) lay in the range of 1 to 9.99 µg/mL.

In the case of `COc1cc(C(=N)N)cc(OC)c1OCCN(CCOc1c(OC)cc(C(=N)N)cc1OC)S(=O)(=O)c1ccccc1.Cl.Cl` [compound 13, N,N-Bis[2(4-amidino-2,6-dimethoxyphenoxy)ethyl]-benzenesulfonamide], the IC50 reads like this: under setting [1], 3.13 ± 0.99 µg/mL; (read-out: Activity ranking) 1 to 9.99 µg/mL.

Take `Cl.Cl.N=C(N)c1ccc(C(=O)NCCCNC(=O)c2ccc(C(=N)N)cc2)cc1` [compound 17, N,N’-Propane-1,3-diylbis(4-amidinobenzamide) dihydrochloride]: the IC50 under setting [1] turned out to be 1.53 ± 0.9 µg/mL and the IC50 (read-out: Activity ranking) lay in the range of 1 to 9.99 µg/mL.

`COc1cc(C(=N)N)cc(OC)c1OCCOCCOc1c(OC)cc(C(=N)N)cc1OC.Cl.Cl` [compound 8, 1,5-Bis(4-amidino-2,6-dimethoxyphenoxy)-3-oxapentane dihydrochloride]: the IC50 runs as follows: under setting [1], 7.66 ± 1.67 µg/mL; (read-out: Activity ranking) 1 to 9.99 µg/mL.

With `Cl.Cl.N=C(N)c1ccc(OCCOCCOc2ccc(C(=N)N)cc2)cc1` [compound 6], the IC50 is 0.96 ± 0.32 µg/mL under setting [1] and 0.1 to 0.99 µg/mL (read-out: Activity ranking).

As for `Cl.Cl.N=C(N)c1ccc(OCCN(CCOc2ccc(C(=N)N)cc2)S(=O)(=O)c2ccccc2)cc1` [compound 11, N,N-Bis[2(4-amidinophenoxy)ethyl]benzenesulfonamide dihydrochloride], the IC50 is 0.81 ± 0.12 µg/mL under setting [1] and 0.1 to 0.99 µg/mL (read-out: Activity ranking). In addition, the Activity ranking result (ranking based on IC50 in µg/ml) is reported as “marked”.

Consider `COc1cc(C(=N)N)cc(OC)c1OCCN(CCOc1c(OC)cc(C(=N)N)cc1OC)S(=O)(=O)c1ccc(N)cc1.Cl.Cl` [compound 16], for which the IC50 was 3.24 ± 0.88 µg/mL under setting [1] and 1 to 9.99 µg/mL (read-out: Activity ranking).

For `Cl.Cl.N=C(N)c1ccc(C(=O)NCCCCCNC(=O)c2ccc(C(=N)N)cc2)cc1` [compound 19, N,N’-Pentane-1,5-diylbis(4-amidinobenzamide) dihydrochloride], the IC50 under setting [1] came out at 7.4 ± 0.22 µg/mL and the IC50 (read-out: Activity ranking) was 1 to 9.99 µg/mL.

In the case of `COc1cc(C(=N)N)ccc1OCCN(CCOc1ccc(C(=N)N)cc1OC)S(=O)(=O)c1ccccc1.Cl.Cl` [compound 12, N,N-Bis[2(4-amidino-2-methoxyphenoxy)ethyl]benzenesulfonamide dihydrochloride], the IC50 runs as follows: under setting [1], 1.8 ± 0.76 µg/mL; (read-out: Activity ranking) 1 to 9.99 µg/mL.

For `COc1cc(C(=N)N)ccc1OCCN(CCOc1ccc(C(=N)N)cc1OC)S(=O)(=O)c1ccc(NC(C)=O)cc1.Cl.Cl` [compound 15, N,N-Bis[2(4-amidino-2-methoxyphenoxy)ethyl]-4-acetamidobenzenesulfonamide], the IC50 is 2.59 ± 0.83 µg/mL under setting [1] and 1 to 9.99 µg/mL (read-out: Activity ranking).

As for `Cl.Cl.N=C(N)c1ccc(OCCSCCOc2ccc(C(=N)N)cc2)cc1` [compound 10, 1,5-Bis(4-amidinophenoxy)-3-thiapentane dihydrochloride], the IC50 runs as follows: under setting [1], 0.52 ± 0.04 µg/mL; (read-out: Activity ranking) 0.1 to 0.99 µg/mL.

Source of the values: paper PMC3273716 (European Journal of Medicinal Chemistry, 2011).
